The values below come from ChEMBL document CHEMBL1123397, “Antiarrhythmic activity of 17 beta-aminoestratrienes. Comparison of 3-ols and 3-acetates with the corresponding 3-(3-amino-2-hydroxypropyl) ethers” (1986).

Converted amounts (≈) assume the structure as drawn. The source made the active and inactive calls. The rule behind the calls is not given here.

In assay [1] the test system is Rattus norvegicus. As to the kind of experiment: Effect on heart rate on 1 min post isoprenaline induced tachycardia in the anesthetized rat at 1 mg/kg dose. It is filed as functional. The gist of the method: (§1)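 Test drug or vehicle was given i.v., and isoprenaline (10 µg/kg) 14 min later. Heart rate was read from the lead II ECG just before drug, at 14 min (pre-isoprenaline) and 1 min after isoprenaline. Compared by Student's t test; 7–12 animals per group; mean ± SEM.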

The species named for assay [2] is Mus musculus. As to the kind of experiment: ED 50 value against aconitine-induced arrhythmias in mice. The assay is classed as functional. The gist of the method: (§2)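 Anaesthetised mice were given test compound intraperitoneally, then aconitine intravenously to induce arrhythmia. At least three doses were tested in separate groups (n = 6-10). ED50 is the dose raising the arrhythmogenic aconitine dose 50% above the control requirement.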

For assay [3], the species on record is Cavia porcellus. As to the kind of experiment: Concentration required to reduce maximum following frequencu (MFF) of isolated guinea pig atria by 25%. It is filed as functional. The gist of the method: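 Guinea pig left atria in an organ bath of Krebs solution at 35 °C, gassed with carbogen, electrically driven, isometric contractions recorded. Drugs added cumulatively; maximum following frequency determined 6 min after each concentration. Concentration reducing MFF by 25% (EC25) calculated from six preparations.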

The test system of assay [4] is Rattus norvegicus. Description: Mean change in heart rate recorded 14 min after the administration of compound. It is filed as functional. The gist of the method: as §1
In assay [5] the test system is Rattus norvegicus. As to the kind of experiment: Compound that antagonized arrhythmias evoked by coronary artery ligation in the rat was measured at 0.05 mg/kg dose. It is filed as functional. The gist of the method:
(§3)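 Male Wistar rats, anaesthetised and artificially ventilated, with left thoracotomy; silk suture under main left coronary artery. After stabilization, test drug or vehicle i.v.; 14 min later isoprenaline 10 μg/kg; 1 min after that the ligature was tightened and VF incidence recorded over 30 min. Carotid pressure and lead II ECG monitored continuously. 7-12 animals per group.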

Assay [6] deals with Rattus norvegicus. As to the kind of experiment: Effect on heart rate before isoprenaline induced tachycardia in the anesthetized rat at 1 mg/kg dose. The assay is classed as functional. The gist of the method: (§4)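 Same ligation protocol in anaesthetised male Wistar rats. Heart rate was taken from the lead II ECG at three points: just before i.v. drug or vehicle, 14 min after it (just before isoprenaline 10 μg/kg), and 1 min after isoprenaline. Pre vs post rates and isoprenaline responses vs controls were compared by Student's t test. Mean ± SEM of 7-12 observations.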

Assay [7] concerns Rattus norvegicus. As to the kind of experiment: Effect on heart rate after isoprenaline induced tachycardia in the anesthetized rat at 1 mg/kg dose. It is filed as functional. The gist of the method: as §4
Assay [8] is filed under the species Rattus norvegicus. As to the kind of experiment: Maximum increase in heart rate evoked by isoprenaline. It is filed as functional. The method in brief:
as §1

Assay [9] relates to Rattus norvegicus. Description: Effect on heart rate before isoprenaline induced tachycardia in the anesthetized rat at 2 mg/kg dose. It is filed as functional. The gist of the method:
as §1

The test system of assay [10] is Rattus norvegicus. Description: Effect on heart rate after isoprenaline induced tachycardia in the anesthetized rat at 2 mg/kg dose. The assay is classed as functional. The gist of the method: as §4
The species entered for assay [11] is Mus musculus. Description: ED 50 value against aconitine-induced arrhythmias in mice; IA is Inactive. The assay is classed as functional, organism-based. The gist of the method:
as §2

The test system of assay [12] is Rattus norvegicus. As to the kind of experiment: Effect of teh compound on heart rate on 1 min post isoprenaline induced tachycardia in the anesthetized rat at 2.0 mg/kg dose. The assay is classed as functional. The gist of the method:
as §4

The subject of assay [13] is Rattus norvegicus. As to the kind of experiment: Effect on heart rate on 1 min post isoprenaline induced tachycardia in the anesthetized rat at 1.0 mg/kg dose. The assay is classed as functional. The gist of the method: as §1
Assay [14] relates to Rattus norvegicus. Description: Compound was tested for antagonism of Ventricular Fibrilloflutter (VF) evoked by coronary artery ligation in the rat measured at 0.01 mg/kg dose. The assay is classed as functional, Heart. The conditions noted are these: dose 0.1 mg/kg; in the assay text read “0.1 mg/kg” for “0.01 mg/kg”. The gist of the method: as §3
Assay [15] has as its system Rattus norvegicus. As to the kind of experiment: Compound was tested for antagonism of Ventricular Fibrilloflutter (VF) evoked by coronary artery ligation in the rat measured at 1 mg/kg dose. It is filed as functional, Heart. The gist of the method: as §3
Assay [16] has as its system Rattus norvegicus. Description: Effective dose that antagonized arrhythmias evoked by coronary artery ligation in the rat was measured at 0.01 mg/kg dose. It is filed as functional.
Assay [17] has as its system Rattus norvegicus. As to the kind of experiment: Compound was tested for antagonism of Ventricular Fibrilloflutter (VF) evoked by coronary artery ligation in the rat measured at 0.05 mg/kg dose. It is filed as functional, Heart. The method in brief: as §3
For assay [18], the system named is Rattus norvegicus. Description: Effect on heart rate on 1 min post isoprenaline induced tachycardia in the anesthetized rat at 2.0 mg/kg dose. The assay is classed as functional. The gist of the method: as §1
Assay [19] concerns Rattus norvegicus. Description: Antagonism of Ventricular Fibrilloflutter (VF) evoked by coronary artery ligation in the rat measured at 2 mg/kg dose. The assay is classed as functional, Heart. The method in brief: as §3
Assay [20] concerns Rattus norvegicus. As to the kind of experiment: Compound was tested for antagonism of Ventricular Fibrilloflutter (VF) evoked by coronary artery ligation in the rat measured at 0.5 mg/kg dose. It is filed as functional, Heart. The method in brief: as §3
The subject of assay [21] is Rattus norvegicus. As to the kind of experiment: Effective dose that antagonized arrhythmias evoked by coronary artery ligation in the rat was measured at 1.0 mg/kg dose. It is filed as functional.

On to `CCCNCC(O)COc1ccccc1C(=O)CCc1ccccc1` (stereo unspecified) [PROPAFENONE], for which the figures for the Heart rate in [1], in assay [6] and in assay [7] were 445 beats min-1, 443 beats min-1 and 391 beats min-1, respectively. Further, the ED50 in assay [2] was 24.3 mg/kg; in assay [5], 0.7 mg/kg. Also, the EC25 in assay [3] stood at 1.85 µg/mL (≈ 5.42 µM). The Change in [4] was -11.7%. The compound further displayed an Increase in [8] of 13.8%.
With `CNC1CC[C@H]2[C@@H]3CCc4cc(O)ccc4[C@H]3CC[C@]12C` (stereo partly specified), it took a dose of 8.2 mg/kg to reach the 50% effect level in assay [2] (ED50). In [3], this compound returned an EC25 of 2.09 µg/mL (≈ 7.32 µM).
Turning to `CNC1CC[C@H]2[C@@H]3CCc4cc(OCC(O)CNC(C)C)ccc4[C@H]3CC[C@]12C` (stereo partly specified), the Heart rate in assay [9] was determined as 407 beats min-1; in assay [10], 315 beats min-1; in assay [12], 318 beats min-1. The EC25 in [3] stood at 11.9 µg/mL (≈ 29.7 µM). Further, the Change in [4] is recorded as -22.6%. In [11], the ED50 entry is “inactive”. This compound also gave an Increase in [8] of 1%.
Take `CN(C)C1CC[C@H]2[C@@H]3CCc4cc(OCC(O)CNC(C)(C)C)ccc4[C@H]3CC[C@]12C` (stereo partly specified): the Heart rate in assay [13] is 376 beats min-1; in assay [6], 390 beats min-1; in [7], 363 beats min-1. For the same compound, the EC25 in assay [3] is 24.1 µg/mL (≈ 56.2 µM). The Change in assay [4] is given as -6.9%. Further, the results for the VF in [14], in assay [15] and in assay [17] were 25%, 0% and 38%, respectively. In [11], the ED50 entry is “inactive”. In [16], this compound had an ED50 of 0.05 mg/kg. This compound had an Increase in [8] of 3.4%.
Turning to `CNC1[C@H](O)C[C@H]2[C@@H]3CCc4cc(OCC(O)CNC(C)C)ccc4[C@H]3CC[C@]12C` (stereo partly specified), the 25% effect level in [3] (EC25) was put at 21 µg/mL (≈ 50.4 µM). Moreover, in [11], the ED50 entry is “inactive”.
On to `CN(C)C1[C@H](O)C[C@H]2[C@@H]3CCc4cc(OCC(O)CNC(C)(C)C)ccc4[C@H]3CC[C@]12C` (stereo partly specified), for which the values for the Heart rate in [18], in assay [9] and in [10] were 340 beats min-1, 393 beats min-1 and 325 beats min-1, respectively. Moreover, the VF in assay [19] came out at 0%; in [20], 44%; in [15], 38%. In [3], this compound gave a 25% effect concentration (EC25) of 17.1 µg/mL (≈ 38.5 µM). For the same compound, the Change in assay [4] was -17.3%. In assay [11], the ED50 entry is “inactive”. The 50% effect level in [21] (ED50) was put at a dose of 0.5 mg/kg. In assay [8], this compound returned an Increase of 4.6%.
